{
  "source": "ChEMBL document CHEMBL1157911",
  "about": "“A prodrug approach towards the development of tricyclic-based FBPase inhibitors” (Bioorg Med Chem Lett, 2010)",
  "data": [
    {"tested_on": "not listed separately", "assay": "Inhibition of fructose-1,6-bisphosphatase in monkey hepatocytes assessed as glucose production", "type": "cell-based", "conditions": "Macaca mulatta, Hepatocyte", "units": {"IC50": "µM"}, "values": [
      {"smiles": "Cc1cc(OC[P@@]2(=O)OCC[C@@H](c3cccc(Cl)c3)O2)c2c(c1C)Cc1scnc1-2", "IC50": 15},
      {"smiles": "Cc1cc(OC[P@@]2(=O)OCC[C@@H](c3cccnc3C)O2)c2c(c1C)Cc1scnc1-2", "IC50": 4},
      {"smiles": "CCOC(=O)[C@H](C)NP(=O)(COc1cc(C)c(C)c2c1-c1ncsc1C2)N[C@@H](C)C(=O)OCC", "IC50": 6.8},
      {"smiles": "Cc1cc(OC[P@]2(=O)OCC[C@@H](c3cccc(Cl)c3)O2)c2c(c1C)Cc1scnc1-2", "IC50": "> 100"},
      {"smiles": "Cc1cc(OC[P@@]2(=O)OCC[C@@H](c3ccncc3)O2)c2c(c1C)Cc1scnc1-2", "note": "(racemic)", "IC50": 41},
      {"smiles": "Cc1cc(OC[P@]2(=O)OCC[C@H](c3cccnc3C)O2)c2c(c1C)Cc1scnc1-2", "note": "(racemic)", "IC50": 11},
      {"smiles": "Cc1ccncc1[C@@H]1CCO[P@](=O)(COc2cc(C)c(C)c3c2-c2ncsc2C3)O1", "note": "(racemic)", "IC50": "> 100"},
      {"smiles": "Cc1cc(OC[P@@]2(=O)OCC[C@@H](c3ccc(Cl)cc3)O2)c2c(c1C)Cc1scnc1-2", "note": "(racemic)", "IC50": 66},
      {"smiles": "Cc1cc(OC[P@]2(=O)OCC[C@@H](c3ccc(Cl)cc3)O2)c2c(c1C)Cc1scnc1-2", "note": "(racemic)", "IC50": "> 100"},
      {"smiles": "Cc1cc(OC[P@@]2(=O)OCC[C@@H](c3cccnc3)O2)c2c(c1C)Cc1scnc1-2", "note": "(racemic)", "IC50": 8.8},
      {"smiles": "COc1cccc([C@@H]2CCO[P@](=O)(COc3cc(C)c(C)c4c3-c3ncsc3C4)O2)c1", "note": "(racemic)", "IC50": "> 100"},
      {"smiles": "COc1cccc([C@@H]2CCO[P@@](=O)(COc3cc(C)c(C)c4c3-c3ncsc3C4)O2)c1", "note": "(racemic)", "IC50": "> 100"},
      {"smiles": "Cc1cc(OC[P@@]2(=O)OCC[C@@H](c3ccccn3)O2)c2c(c1C)Cc1scnc1-2", "note": "(racemic)", "IC50": 22}
    ]},
    {"tested_on": "not listed separately", "assay": "Solubility at pH 1.2", "type": "physicochemical", "conditions": "buffer", "summary_of_the_method": "(§1)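 Solubility measured in Japanese Pharmacopoeia test fluids: first fluid (JP1, pH 1.2, simulating gastric conditions) and second fluid (JP2, pH 6.8, simulating intestinal conditions).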", "units": {"solubility": "µg/mL"}, "values": [
      {"smiles": "Cc1cc(OC[P@@]2(=O)OCC[C@@H](c3cccc(Cl)c3)O2)c2c(c1C)Cc1scnc1-2", "solubility": 19},
      {"smiles": "Cc1cc(OC[P@@]2(=O)OCC[C@@H](c3cccnc3C)O2)c2c(c1C)Cc1scnc1-2", "solubility": 88},
      {"smiles": "CCOC(=O)[C@H](C)NP(=O)(COc1cc(C)c(C)c2c1-c1ncsc1C2)N[C@@H](C)C(=O)OCC", "solubility": 27},
      {"smiles": "Cc1cc(OC[P@]2(=O)OCC[C@@H](c3cccc(Cl)c3)O2)c2c(c1C)Cc1scnc1-2", "solubility": "< 0.5"},
      {"smiles": "Cc1cc(OC[P@@]2(=O)OCC[C@@H](c3ccncc3)O2)c2c(c1C)Cc1scnc1-2", "note": "(racemic)", "solubility": 88},
      {"smiles": "Cc1cc(OC[P@]2(=O)OCC[C@H](c3cccnc3C)O2)c2c(c1C)Cc1scnc1-2", "note": "(racemic)", "solubility": 87},
      {"smiles": "Cc1ccncc1[C@@H]1CCO[P@](=O)(COc2cc(C)c(C)c3c2-c2ncsc2C3)O1", "note": "(racemic)", "solubility": "> 100"},
      {"smiles": "Cc1cc(OC[P@@]2(=O)OCC[C@@H](c3ccc(Cl)cc3)O2)c2c(c1C)Cc1scnc1-2", "note": "(racemic)", "solubility": 4.4},
      {"smiles": "Cc1cc(OC[P@]2(=O)OCC[C@@H](c3ccc(Cl)cc3)O2)c2c(c1C)Cc1scnc1-2", "note": "(racemic)", "solubility": "< 0.5"},
      {"smiles": "Cc1cc(OC[P@@]2(=O)OCC[C@@H](c3cccnc3)O2)c2c(c1C)Cc1scnc1-2", "note": "(racemic)", "solubility": 86},
      {"smiles": "COc1cccc([C@@H]2CCO[P@](=O)(COc3cc(C)c(C)c4c3-c3ncsc3C4)O2)c1", "note": "(racemic)", "solubility": 17},
      {"smiles": "COc1cccc([C@@H]2CCO[P@@](=O)(COc3cc(C)c(C)c4c3-c3ncsc3C4)O2)c1", "note": "(racemic)", "solubility": "< 0.5"},
      {"smiles": "Cc1cc(OC[P@@]2(=O)OCC[C@@H](c3ccccn3)O2)c2c(c1C)Cc1scnc1-2", "note": "(racemic)", "solubility": 86}
    ]},
    {"biological_target": "Cytochrome P450 3A4 (Homo sapiens, UniProt P08684)", "sequence (P08684 whole entry)": "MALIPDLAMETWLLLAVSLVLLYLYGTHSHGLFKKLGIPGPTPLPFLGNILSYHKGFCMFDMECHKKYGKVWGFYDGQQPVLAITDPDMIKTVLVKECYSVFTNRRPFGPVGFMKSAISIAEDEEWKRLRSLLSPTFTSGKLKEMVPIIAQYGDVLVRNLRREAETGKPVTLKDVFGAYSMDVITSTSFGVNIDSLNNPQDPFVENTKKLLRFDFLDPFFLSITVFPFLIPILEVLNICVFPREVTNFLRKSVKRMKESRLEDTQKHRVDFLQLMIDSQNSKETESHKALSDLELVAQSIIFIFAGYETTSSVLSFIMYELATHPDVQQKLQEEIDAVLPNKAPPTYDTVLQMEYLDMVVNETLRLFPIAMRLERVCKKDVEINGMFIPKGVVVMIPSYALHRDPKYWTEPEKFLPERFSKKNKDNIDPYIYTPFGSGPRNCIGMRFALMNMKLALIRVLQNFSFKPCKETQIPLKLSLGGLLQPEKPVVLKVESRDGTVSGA", "assay": "Inhibition of CYP3A4", "type": "ADME", "conditions": "not given", "units": {"IC50": "µM"}, "values": [
      {"smiles": "Cc1cc(OC[P@@]2(=O)OCC[C@@H](c3cccc(Cl)c3)O2)c2c(c1C)Cc1scnc1-2", "IC50": 0.42},
      {"smiles": "Cc1cc(OC[P@@]2(=O)OCC[C@@H](c3cccnc3C)O2)c2c(c1C)Cc1scnc1-2", "IC50": 15},
      {"smiles": "CCOC(=O)[C@H](C)NP(=O)(COc1cc(C)c(C)c2c1-c1ncsc1C2)N[C@@H](C)C(=O)OCC", "IC50": 0.58},
      {"smiles": "Cc1cc(OC[P@]2(=O)OCC[C@@H](c3cccc(Cl)c3)O2)c2c(c1C)Cc1scnc1-2", "IC50": 2.7},
      {"smiles": "Cc1cc(OC[P@]2(=O)OCC[C@H](c3cccnc3C)O2)c2c(c1C)Cc1scnc1-2", "note": "(racemic)", "IC50": 5.8},
      {"smiles": "Cc1ccncc1[C@@H]1CCO[P@](=O)(COc2cc(C)c(C)c3c2-c2ncsc2C3)O1", "note": "(racemic)", "IC50": 5.2},
      {"smiles": "Cc1cc(OC[P@@]2(=O)OCC[C@@H](c3ccc(Cl)cc3)O2)c2c(c1C)Cc1scnc1-2", "note": "(racemic)", "IC50": 0.65},
      {"smiles": "Cc1cc(OC[P@]2(=O)OCC[C@@H](c3ccc(Cl)cc3)O2)c2c(c1C)Cc1scnc1-2", "note": "(racemic)", "IC50": 0.73},
      {"smiles": "Cc1cc(OC[P@@]2(=O)OCC[C@@H](c3cccnc3)O2)c2c(c1C)Cc1scnc1-2", "note": "(racemic)", "IC50": 2.9},
      {"smiles": "COc1cccc([C@@H]2CCO[P@](=O)(COc3cc(C)c(C)c4c3-c3ncsc3C4)O2)c1", "note": "(racemic)", "IC50": 0.27},
      {"smiles": "COc1cccc([C@@H]2CCO[P@@](=O)(COc3cc(C)c(C)c4c3-c3ncsc3C4)O2)c1", "note": "(racemic)", "IC50": 0.3},
      {"smiles": "Cc1cc(OC[P@@]2(=O)OCC[C@@H](c3ccccn3)O2)c2c(c1C)Cc1scnc1-2", "note": "(racemic)", "IC50": 8.4}
    ]},
    {"tested_on": "not listed separately", "assay": "Solubility at pH 6.8", "type": "physicochemical", "conditions": "buffer", "summary_of_the_method": "as §1", "units": {"solubility": "µg/mL"}, "values": [
      {"smiles": "Cc1cc(OC[P@@]2(=O)OCC[C@@H](c3cccc(Cl)c3)O2)c2c(c1C)Cc1scnc1-2", "solubility": "< 0.5"},
      {"smiles": "Cc1cc(OC[P@@]2(=O)OCC[C@@H](c3cccnc3C)O2)c2c(c1C)Cc1scnc1-2", "solubility": 84},
      {"smiles": "CCOC(=O)[C@H](C)NP(=O)(COc1cc(C)c(C)c2c1-c1ncsc1C2)N[C@@H](C)C(=O)OCC", "solubility": 66},
      {"smiles": "Cc1cc(OC[P@]2(=O)OCC[C@@H](c3cccc(Cl)c3)O2)c2c(c1C)Cc1scnc1-2", "solubility": "< 0.5"},
      {"smiles": "Cc1cc(OC[P@@]2(=O)OCC[C@@H](c3ccncc3)O2)c2c(c1C)Cc1scnc1-2", "note": "(racemic)", "solubility": 51},
      {"smiles": "Cc1cc(OC[P@]2(=O)OCC[C@H](c3cccnc3C)O2)c2c(c1C)Cc1scnc1-2", "note": "(racemic)", "solubility": 83},
      {"smiles": "Cc1ccncc1[C@@H]1CCO[P@](=O)(COc2cc(C)c(C)c3c2-c2ncsc2C3)O1", "note": "(racemic)", "solubility": 81},
      {"smiles": "Cc1cc(OC[P@@]2(=O)OCC[C@@H](c3ccc(Cl)cc3)O2)c2c(c1C)Cc1scnc1-2", "note": "(racemic)", "solubility": "< 0.5"},
      {"smiles": "Cc1cc(OC[P@]2(=O)OCC[C@@H](c3ccc(Cl)cc3)O2)c2c(c1C)Cc1scnc1-2", "note": "(racemic)", "solubility": "< 0.5"},
      {"smiles": "Cc1cc(OC[P@@]2(=O)OCC[C@@H](c3cccnc3)O2)c2c(c1C)Cc1scnc1-2", "note": "(racemic)", "solubility": 84},
      {"smiles": "COc1cccc([C@@H]2CCO[P@](=O)(COc3cc(C)c(C)c4c3-c3ncsc3C4)O2)c1", "note": "(racemic)", "solubility": 0.8},
      {"smiles": "COc1cccc([C@@H]2CCO[P@@](=O)(COc3cc(C)c(C)c4c3-c3ncsc3C4)O2)c1", "note": "(racemic)", "solubility": "< 0.5"},
      {"smiles": "Cc1cc(OC[P@@]2(=O)OCC[C@@H](c3ccccn3)O2)c2c(c1C)Cc1scnc1-2", "note": "(racemic)", "solubility": 73}
    ]}
  ]
}
